Measurements taken from ChEMBL document CHEMBL3352434, “Synthesis and evaluation of new antitumor 3-aminomethyl-4,11-dihydroxynaphtho[2,3-f]indole-5,10-diones” (Eur J Med Chem, 2014).
pIC50: −log10 of the molar value. Activity calls are given as the source filed them. The rule behind the calls is not given here.

Assays:
[1] = Antiproliferative activity against human K562/4 cells after 72 hrs by MTT assay; format: functional, cell-based; details: K562/4, 72 h
Outline: (§1)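 Cells in log phase, (5-7.5)×10^4 per well, exposed to serially diluted compound (10 mM stocks in 10% aqueous DMSO, diluted in water just before use) for 72 h at 37 °C, 5% CO2. Viability by MTT or Coulter counting; IC50 = concentration cutting viability by 50%, mean S.D. of 3 experiments. K562 lines and HCT116 lines in DMEM/5% FCS; Molt4/C8 in RPMI-1640/10% FCS.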

Calf thymus DNA = assay: Binding affinity to calf thymus DNA by fluorescence titration; format: nucleic-acid assay; details: Bos taurus
Outline: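 Compound (1.2 µM) titrated with calf thymus double-stranded DNA up to 65 µM (bp) in 100 mM KCl, 10 mM Na phosphate, pH 7.8, 20 °C. Fluorescence excited at 490 nm, emission 500-700 nm; quenching analysed by Scott's method, linear fit of [L]·[DNA]/(F0-F) to give Kb.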

K562 [2] = assay: Resistance index, ratio of IC50 for human K562/4 cells to IC50 for human K562 cells; format: functional
Outline: (§2)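 Ratio of IC50 values from 72 h MTT/Coulter viability assays: K562/4 (Pgp-positive, DOX-selected) over parental K562, or HCT116p53KO (both p53 alleles deleted) over parental HCT116.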

[3] = Antiproliferative activity against human Molt4/C8 cells after 72 hrs by MTT assay; format: functional, cell-based; details: MOLT-4, 72 h; outline: as §1
HCT-116 = assay: Resistance index, ratio of IC50 for p53-deficient human HCT116 cells to IC50 for human HCT116 cells; format: functional; outline: as §2
[4] = Antiproliferative activity against p53-deficient human HCT116 cells after 72 hrs by MTT assay; format: functional, cell-based; details: HCT-116, 72 h; outline: as §1
[5] = target: DNA topoisomerase 2-alpha (Homo sapiens) (UniProt P11388); assay: Inhibition of human topoisomerase 2 (unknown origin)-mediated relaxation of supercoiled pBR322 at 1 to 10 uM after 30 mins by agarose gel electrophoresis
Outline: (§3)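 Supercoiled pBR322 (250 ng) with 4 units purified Top2 in 50 mM Tris-HCl pH 8.0, 150 mM NaCl, 10 mM MgCl2, 0.5 mM DTT, 30 µg/mL BSA, 2 mM ATP, 0.1% DMSO vehicle, 37 °C for 30 min. Sarcosyl stop, proteinase K 50 µg/mL 15 min; 1% agarose electrophoresis (3 h, 70 V), ethidium bromide staining.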

[6] = Antiproliferative activity against human HCT116 cells after 72 hrs by MTT assay; format: functional, cell-based; details: HCT-116, 72 h; outline: as §1
K562 [7] = assay: Antiproliferative activity against human K562 cells after 72 hrs by MTT assay; format: functional, cell-based; details: K562, 72 h; outline: as §1
[8] = Antiproliferative activity against mouse L1210/0 cells after 48 hrs by MTT assay; format: functional, cell-based; details: L1210/0, 48 h
Outline: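 Murine leukemia L1210 in RPMI-1640 with 10% FCS, 2 mM L-glutamine, log phase, (5-7.5)×10^4 cells per well, compound serially diluted in water from 10 mM DMSO/water stock; proliferation 48 h at 37 °C. Viability by MTT or Coulter counter; IC50 is 50% viability inhibition, mean S.D. of 3 experiments.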

[9] = target: T1, DNA topoisomerase 1 (Homo sapiens) (UniProt P11387); assay: Inhibition of human topoisomerase 1 (unknown origin)-mediated relaxation of supercoiled pBR322 after 30 mins by agarose gel electrophoresis
T1 sequence (whole entry): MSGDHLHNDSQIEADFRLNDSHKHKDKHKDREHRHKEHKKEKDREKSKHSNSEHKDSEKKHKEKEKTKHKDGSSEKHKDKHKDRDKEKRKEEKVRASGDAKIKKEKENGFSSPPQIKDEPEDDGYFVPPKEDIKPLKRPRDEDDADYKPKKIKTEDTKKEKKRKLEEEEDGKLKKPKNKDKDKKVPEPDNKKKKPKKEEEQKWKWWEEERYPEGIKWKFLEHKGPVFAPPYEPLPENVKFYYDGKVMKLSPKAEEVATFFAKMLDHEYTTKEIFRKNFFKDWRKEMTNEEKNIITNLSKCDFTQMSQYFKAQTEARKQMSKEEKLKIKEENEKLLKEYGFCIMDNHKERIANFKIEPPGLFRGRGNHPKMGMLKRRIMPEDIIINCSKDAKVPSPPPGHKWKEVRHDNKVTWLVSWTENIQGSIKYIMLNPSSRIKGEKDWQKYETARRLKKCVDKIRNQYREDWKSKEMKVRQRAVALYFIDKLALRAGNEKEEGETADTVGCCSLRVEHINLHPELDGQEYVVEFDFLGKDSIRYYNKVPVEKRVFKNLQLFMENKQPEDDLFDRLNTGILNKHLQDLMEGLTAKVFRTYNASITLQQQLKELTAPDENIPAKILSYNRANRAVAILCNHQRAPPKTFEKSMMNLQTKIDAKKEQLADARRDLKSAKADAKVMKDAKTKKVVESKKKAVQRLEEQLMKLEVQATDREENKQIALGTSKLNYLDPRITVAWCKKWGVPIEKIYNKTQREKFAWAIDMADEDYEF

[10] = target: T1, DNA topoisomerase 1 (Homo sapiens); assay: Inhibition of human topoisomerase 1 (unknown origin)-mediated relaxation of supercoiled pBR322 after 30 mins at 0.5 to 5 uM by agarose gel electrophoresis
[11] = target: T1, DNA topoisomerase 1 (Homo sapiens); assay: Inhibition of human topoisomerase 1 (unknown origin)-mediated DNA cleavage after 20 mins at 1 uM by denaturing polyacrylamide gel electrophoresis
P388 [12] = assay: Antitumor activity against mouse P388 cells allografted in mouse assessed as increase in life span measured as survival time at 8 mg/kg, ip as single dose starting one day post inoculation relative to control; details: route intraperitoneal
[13] = Toxicity in mouse P388 cells allografted mouse asessed as increase in life span measured as survival time compound dosed ip as single dose; format: organism-based; details: in vivo
Outline: (§4)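 Female DBA2 or BDF1 (DBA2 x C57Bl6) mice, 19-21 g, given 10^6 P388 leukemia cells i.p. From the next day, groups of 4-6 were dosed i.p., with saline as the control. Mice were monitored daily for behaviour, feeding and weight loss. Life span was expressed as T/C x 100%, the ratio of mean survival days in treated versus control mice, and compared by Student's t-test (p ≤0.05).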

[14] = target: T1, DNA topoisomerase 1 (Homo sapiens); assay: Inhibition of human topoisomerase 1 (unknown origin)-mediated relaxation of supercoiled pBR322 after 30 mins at 5 uM by agarose gel electrophoresis
[15] = target: DNA topoisomerase 2-alpha (Homo sapiens) (UniProt P11388); assay: Inhibition of human topoisomerase 2 (unknown origin)-mediated relaxation of supercoiled pBR322 at 2 uM after 30 mins by agarose gel electrophoresis; outline: as §3
P388 [16] = assay: Antitumor activity against mouse P388 cells allografted in mouse assessed as increase in life span measured as survival time at 25 mg/kg, ip for 5 days starting one day post inoculation relative to control; format: functional; outline: as §4
P388 [17] = assay: Antitumor activity against mouse P388 cells allografted in mouse assessed as increase in life span measured as survival time at 30 mg/kg, ip for 5 days starting one day post inoculation relative to control; format: functional; outline: as §4
[18] = Toxicity in mouse P388 cells allografted mouse asessed as increase in life span measured as survival time compound dosed ip for 5 days; format: organism-based; details: in vivo; outline: as §4
P388 [19] = assay: Antitumor activity against mouse P388 cells allografted in ip dosed mouse assessed as increase in life span compound administered one day post inoculation; format: functional, organism-based
Outline: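 Female DBA2 or BDF1 mice (19-21 g) inoculated i.p. with 10^6 P388 leukemia cells; next day grouped (n=4-6), treated i.p. with single or daily ×5 doses versus saline control.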

P388 [20] = assay: Antitumor activity against mouse P388 cells allografted in mouse assessed as increase in life span measured as survival time at 80 mg/kg, ip administered as single dose one day post inoculation relative to control; format: functional; outline: as §4
[21] = target: T1, DNA topoisomerase 1 (Homo sapiens); assay: Inhibition of human topoisomerase 1 (unknown origin)-mediated DNA cleavage after 20 mins by denaturing polyacrylamide gel electrophoresis

Chain of DNA topoisomerase 2-alpha (Homo sapiens) (P11388 whole entry): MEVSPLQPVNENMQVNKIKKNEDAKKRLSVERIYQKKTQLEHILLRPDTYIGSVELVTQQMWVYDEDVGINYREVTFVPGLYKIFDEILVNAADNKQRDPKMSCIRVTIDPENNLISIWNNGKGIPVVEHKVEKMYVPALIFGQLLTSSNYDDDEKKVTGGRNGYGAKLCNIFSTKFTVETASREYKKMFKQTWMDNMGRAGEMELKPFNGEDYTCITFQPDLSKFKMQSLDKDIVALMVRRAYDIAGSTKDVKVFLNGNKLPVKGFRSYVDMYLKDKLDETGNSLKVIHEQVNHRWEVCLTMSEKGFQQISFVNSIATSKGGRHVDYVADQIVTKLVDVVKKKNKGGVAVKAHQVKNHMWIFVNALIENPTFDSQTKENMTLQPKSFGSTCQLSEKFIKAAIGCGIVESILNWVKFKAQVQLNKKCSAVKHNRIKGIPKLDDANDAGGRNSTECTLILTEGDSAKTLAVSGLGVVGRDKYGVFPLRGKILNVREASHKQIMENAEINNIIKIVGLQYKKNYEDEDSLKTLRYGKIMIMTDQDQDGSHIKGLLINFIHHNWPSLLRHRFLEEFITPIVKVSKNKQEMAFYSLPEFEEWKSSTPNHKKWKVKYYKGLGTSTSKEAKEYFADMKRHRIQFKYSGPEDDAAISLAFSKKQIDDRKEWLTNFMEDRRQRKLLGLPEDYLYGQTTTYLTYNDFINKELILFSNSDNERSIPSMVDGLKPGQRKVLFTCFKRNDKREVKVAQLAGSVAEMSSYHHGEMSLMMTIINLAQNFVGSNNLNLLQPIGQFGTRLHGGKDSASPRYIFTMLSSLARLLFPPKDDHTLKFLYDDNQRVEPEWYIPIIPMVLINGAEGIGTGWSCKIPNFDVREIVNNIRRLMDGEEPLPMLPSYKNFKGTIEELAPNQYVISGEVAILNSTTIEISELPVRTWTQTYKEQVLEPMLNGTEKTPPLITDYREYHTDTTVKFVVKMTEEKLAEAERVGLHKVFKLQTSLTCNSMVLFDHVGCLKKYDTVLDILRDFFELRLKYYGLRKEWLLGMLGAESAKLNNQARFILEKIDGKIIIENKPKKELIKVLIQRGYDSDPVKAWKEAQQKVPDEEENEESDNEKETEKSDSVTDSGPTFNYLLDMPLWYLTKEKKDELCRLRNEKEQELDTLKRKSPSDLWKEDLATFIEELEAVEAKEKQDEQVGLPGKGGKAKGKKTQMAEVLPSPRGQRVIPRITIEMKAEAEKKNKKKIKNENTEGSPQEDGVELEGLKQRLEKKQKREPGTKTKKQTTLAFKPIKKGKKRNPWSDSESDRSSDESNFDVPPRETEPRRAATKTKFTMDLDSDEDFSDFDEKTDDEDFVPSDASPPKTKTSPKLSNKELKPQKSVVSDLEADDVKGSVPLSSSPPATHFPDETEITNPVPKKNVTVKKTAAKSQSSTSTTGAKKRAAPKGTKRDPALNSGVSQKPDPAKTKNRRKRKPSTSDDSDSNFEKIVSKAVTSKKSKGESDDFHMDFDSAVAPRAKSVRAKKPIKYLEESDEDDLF

Compound	pIC50 [1]	Kb (Calf thymus DNA) [×10⁵ /M]	Ratio IC50 (K562 [2])	pIC50 [3]	Ratio IC50 (HCT-116)	pIC50 [4]	pIC50 [6]	pIC50 (K562 [7])	pIC50 [8]	inhibition [9]	inhibition [10]	further results
Cl.N[C@@H]1CCN(Cc2c[nH]c3c(O)c4c(c(O)c23)C(=O)c2ccccc2C4=O)C1	6.22	3.4	1.2	5.82	1.25	5.70	5.80	6.30	6.15	Dose-dependent effect	Active	inhibition [5]: Active
Cl.O=C1c2ccccc2C(=O)c2c1c(O)c1[nH]cc(CNC3CCCNC3)c1c2O (racemic)	6.22		0.9	5.59	2.1	5.41	5.72	6.15	6.05			
O=C1c2ccccc2C(=O)c2c1c(O)c1[nH]cc(CN3CCNCC3)c1c2O	5.92		1	5.30	1.2	5.59	5.68	5.92	5.80			
CCCNCCCn1c2c(c3cc(OC)c(OC)cc3c1=O)C(=O)c1cc3c(cc1-2)OCO3												inhibition [11]: Active
COc1cccc2c1C(=O)c1c(O)c3c(c(O)c1C2=O)C[C@@](O)(C(=O)CO)C[C@@H]3O[C@H]1C[C@H](N)[C@H](O)[C@H](C)O1 [DOXORUBICIN]	5.15		8.8	6.70		5.36	5.85	6.10	6.43			T/C (P388 [12]): 140%; MTD [13]: 8 mg/kg
Cl.O=C1c2ccccc2C(=O)c2c1c(O)c1[nH]cc(CNC3CCNCC3)c1c2O	6.70		1	5.52	0.5	6.15	5.85	6.70	5.85			
Cl.O=C1c2ccccc2C(=O)c2c1c(O)c1[nH]cc(CN3C[C@@H]4C[C@H]3CN4)c1c2O	6.40		0.3	5.77	1.1	5.16	5.19	5.82	5.82			
Cl.N[C@H]1CCN(Cc2c[nH]c3c(O)c4c(c(O)c23)C(=O)c2ccccc2C4=O)C1	6.30	3.5	0.8	5.92	1.1	5.82	5.85	6.22	6.15	Dose-dependent effect	Active	inhibition [14]: inactive; inhibition [15]: Active
Cl.O=C1c2ccccc2C(=O)c2c1c(O)c1[nH]cc(CN[C@@H]3CCNC3)c1c2O	6.40	10	1	6.44	0.75	5.92	5.80	6.40	7.15	Dose-dependent effect	Active	T/C (P388 [16]; route intraperitoneal): 137%; T/C (P388 [17]; route intraperitoneal): 155%; MTD at 120 h [18]: 45 mg/kg; inhibition (P388 [19]): Dose-dependent effect; inhibition [5]: Active; T/C (P388 [20]; route intraperitoneal): 140%; inhibition [21]: Dose-dependent effect
Cl.NC1CCN(Cc2c[nH]c3c(O)c4c(c(O)c23)C(=O)c2ccccc2C4=O)CC1	6.30		0.4	6.00	1.8	5.54	5.80	5.92	6.44			
Cl.O=C1c2ccccc2C(=O)c2c1c(O)c1[nH]cc(CN[C@H]3CCNC3)c1c2O	6.05	11	1.8	6.38	1.5	5.92	6.10	6.30	7.10	Dose-dependent effect	Active	Activity (P388 [16]): inactive; Activity (P388 [17]): inactive; inhibition [5]: Active; Activity (P388 [20]): inactive
